The results in this text go back to ChEMBL document CHEMBL1926542, “Synthesis and in vitro antiproliferative evaluation of pyrimido[5,4-c]quinoline-4-(3H)-one derivatives” (Eur J Med Chem, 2012).

Common to all, as to type: functional, cell-based
One assay relates to KB. Put plainly: Antiproliferative activity against human KB cells after 72 hrs by MTT assay. Put shortly:
(§1)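 Cells in 10% fetal calf serum, RPMI 1640 for all lines except MCF-7 (DMEM). Log-phase cells seeded at 2×10⁴ cells/ml, 37 °C, 5% CO₂. Compounds added after 24 h, then 72 h at 37 °C. MTT (5 mg/ml saline stock) for 3 h, formazan dissolved in DMSO, A570 read (ref 655 nm). IC₅₀ from dose-response curves. Mean of three independent experiments.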
Background: Tetrazolium dyes change colour on reduction, which living cells bring about.

The nature of assay [1]: Antiproliferative activity against human CNE2 cells after 72 hrs by MTT assay. The following applies: CNE-2, 72 h. Put shortly: as §1
The next assay relates to MGC-803. Put plainly: Antiproliferative activity against human MGC803 cells after 72 hrs by MTT assay. The following applies: MGC-803, 72 h. Put shortly:
as §1

Assay [2] can be described thus: Antiproliferative activity against human GLC82 cells after 72 hrs by MTT assay. Conditions: GLC82, 72 h. Put shortly:
as §1

A further assay concerns MDA-MB-453. Put plainly: Antiproliferative activity against human MDA-MB-453 cells after 72 hrs by MTT assay. Conditions: MDA-MB-453, 72 h. Put shortly: as §1
A further assay has as its system MCF7. Briefly: Antiproliferative activity against human MCF7 cells after 72 hrs by MTT assay. Conditions: MCF7, 72 h. Put shortly:
as §1

As usually defined, the IC50 is the concentration that inhibits the measured activity by half. Read a low IC50 as greater potency.

Regarding `Cc1nc2ccccc2c2nc(Nc3ccccc3)n(N)c(=O)c12`, the IC50 in the assay on KB was 30.3 µM; in assay [1], greater than 50 µM; in the assay with MGC-803 it was 14.7 µM; in assay [2] it was greater than 50 µM; in the assay with MDA-MB-453 it was greater than 50 µM; in the assay on MCF7 it was greater than 50 µM.
With `Cc1nc2ccccc2c2nc(Oc3ccc(Cl)cc3Cl)n(-c3ccccc3)c(=O)c12`, the IC50 with KB was 22.8 µM; in assay [1], 42.9 µM; in the assay with MGC-803, greater than 50 µM; in assay [2] it was greater than 50 µM; in the assay with MDA-MB-453, greater than 50 µM; in the assay on MCF7 it was greater than 50 µM.
For the compound `Cc1nc2ccccc2c2nc(Oc3ccc(Br)cc3)n(-c3ccc(Cl)cc3)c(=O)c12`, the IC50 is 29.5 µM in the assay on KB; 28.7 µM in assay [1]; 15.3 µM in the assay on MGC-803; greater than 50 µM in assay [2]; 26.6 µM in the assay with MDA-MB-453; 35.7 µM in the assay with MCF7.
Consider `CCn1cnc2c(c(C)nc3ccccc32)c1=O`, for which the IC50 (in the assay with KB; in assay [1]; with MGC-803; in assay [2]; in the assay on MDA-MB-453; with MCF7) was greater than 50 µM in each case.
In the case of `Cc1nc2ccccc2c2nc(Oc3ccc([N+](=O)[O-])cc3Cl)n(-c3ccc(Cl)cc3)c(=O)c12`, the 50% inhibitory concentration (IC50) in the assay with KB stood at 4.9 µM; in assay [1], 13.8 µM; in the assay with MGC-803 it was 4.8 µM; in assay [2], 7.88 µM; with MDA-MB-453 it was 18.2 µM; with MCF7, 10.1 µM.
As for `Cc1cc(Oc2nc3c(c(C)nc4ccccc43)c(=O)n2-c2ccc(F)cc2)ccc1Cl`, the IC50 with KB is greater than 50 µM; in assay [1] it was greater than 50 µM; in the assay on MGC-803, 41.4 µM; in assay [2] it was greater than 50 µM; with MDA-MB-453, greater than 50 µM; with MCF7, greater than 50 µM.
For the compound `Cc1nc2ccccc2c2ncn(CC(C)C)c(=O)c12`, the IC50 (in the assay on KB; in assay [1]; in the assay on MGC-803; in assay [2]; in the assay on MDA-MB-453; in the assay on MCF7) was greater than 50 µM each time.
In the case of `Cc1nc2ccccc2c2ncn(C(C)C)c(=O)c12`, the 50% inhibitory concentration (IC50) (in the assay with KB; in assay [1]; in the assay on MGC-803; in assay [2]; with MDA-MB-453; in the assay with MCF7) was greater than 50 µM in each case.
For `Cc1nc2ccccc2c2ncn(CCN)c(=O)c12`, the IC50 with KB is 39.8 µM; in assay [1], greater than 50 µM; in the assay with MGC-803, 39.9 µM; in assay [2], greater than 50 µM; in the assay with MDA-MB-453, 45.7 µM; in the assay on MCF7, 43.5 µM.
`Cc1nc2ccccc2c2nc(Oc3ccccc3Cl)n(-c3ccc(F)cc3)c(=O)c12`: the IC50 (in the assay with KB; in assay [1]; in the assay with MGC-803; in assay [2]; with MDA-MB-453; with MCF7) was greater than 50 µM each time.
As to `Cc1nc2ccccc2c2ncn(Cc3ccccc3)c(=O)c12`, the IC50 with KB was greater than 50 µM; in assay [1], 26.5 µM; in the assay with MGC-803 it was greater than 50 µM; in assay [2] it was greater than 50 µM; in the assay on MDA-MB-453, greater than 50 µM; with MCF7, greater than 50 µM.
Regarding `Cc1nc2ccccc2c2ncn(N)c(=O)c12`, the IC50 (in the assay with KB; in assay [1]; with MGC-803; in assay [2]; with MDA-MB-453; with MCF7) was greater than 50 µM throughout.
As for `Cc1nc2ccccc2c2ncn(CCc3ccccc3)c(=O)c12`, the IC50 with KB is greater than 50 µM; in assay [1], greater than 50 µM; with MGC-803 it was greater than 50 µM; in assay [2] it was 35.2 µM; in the assay with MDA-MB-453 it was 49.5 µM; in the assay with MCF7, greater than 50 µM.
`Cc1nc2ccccc2c2nc(NC(C)(C)C)n(-c3ccccc3)c(=O)c12`: the IC50 (in the assay with KB; in assay [1]; in the assay with MGC-803; in assay [2]; with MDA-MB-453; in the assay on MCF7) was greater than 50 µM in each case.
In the case of `Cc1nc2ccccc2c2nc3n(-c4ccccc4)cnn3c(=O)c12`, the IC50 (with KB; in assay [1]; in the assay with MGC-803; in assay [2]; in the assay on MDA-MB-453; in the assay on MCF7) was greater than 50 µM in each case.
Take `Cc1nc2ccccc2c2nc(Nc3ccc(Cl)cc3)n(N)c(=O)c12`: the IC50 (in the assay on KB; in assay [1]; with MGC-803; in assay [2]; in the assay on MDA-MB-453; in the assay with MCF7) was greater than 50 µM in each case.
`CCCCn1cnc2c(c(C)nc3ccccc32)c1=O`: the half-maximal inhibitory concentration (IC50) (in the assay with KB; in assay [1]; with MGC-803; in assay [2]; with MDA-MB-453; in the assay with MCF7) was greater than 50 µM each time.
`O=c1[nH]cc(F)c(=O)[nH]1` [FLUOROURACIL]: the IC50 with KB is 9.85 µM; in assay [1], 17.2 µM; in the assay on MGC-803, 16.6 µM; in assay [2], 15.5 µM; with MDA-MB-453, greater than 50 µM; in the assay on MCF7 it was 9.67 µM.
For `COc1ccccc1Oc1nc2c(c(C)nc3ccccc32)c(=O)n1-c1ccccc1`, the IC50 is greater than 50 µM in the assay on KB; greater than 50 µM in assay [1]; greater than 50 µM in the assay on MGC-803; greater than 50 µM in assay [2]; greater than 50 µM in the assay with MDA-MB-453; 35.5 µM in the assay with MCF7.
As for `CCC(C)n1cnc2c(c(C)nc3ccccc32)c1=O` (stereo not given), the IC50 (in the assay on KB; in assay [1]; in the assay with MGC-803; in assay [2]; in the assay on MDA-MB-453; with MCF7) was greater than 50 µM each time.
Regarding `Cc1nc2ccccc2c2nc(Oc3cccc4ccccc34)n(-c3ccc(Cl)cc3)c(=O)c12`, the IC50 was 33.9 µM in the assay with KB; 47 µM in assay [1]; 18.5 µM in the assay with MGC-803; 42.1 µM in assay [2]; greater than 50 µM with MDA-MB-453; 37.9 µM in the assay with MCF7.
As for `Cc1nc2ccccc2c2ncn(CCO)c(=O)c12`, the IC50 (in the assay with KB; in assay [1]; in the assay with MGC-803; in assay [2]; in the assay with MDA-MB-453; with MCF7) was greater than 50 µM each time.
In the case of `COc1ccccc1Oc1nc2c(c(C)nc3ccccc32)c(=O)n1-c1ccc(Cl)cc1`, the IC50 is 39.2 µM with KB; greater than 50 µM in assay [1]; greater than 50 µM in the assay with MGC-803; greater than 50 µM in assay [2]; 49.7 µM with MDA-MB-453; 34 µM with MCF7.
As to `Cc1nc2ccccc2c2nc(Oc3ccc4c(c3)OCO4)n(-c3ccc(Cl)cc3)c(=O)c12`, the IC50 in the assay on KB was 30.9 µM; in assay [1], 47.7 µM; in the assay on MGC-803 it was greater than 50 µM; in assay [2], greater than 50 µM; with MDA-MB-453, greater than 50 µM; in the assay with MCF7 it was greater than 50 µM.
For `CCCn1cnc2c(c(C)nc3ccccc32)c1=O`, the half-maximal inhibitory concentration (IC50) (in the assay with KB; in assay [1]; in the assay on MGC-803; in assay [2]; in the assay with MDA-MB-453; in the assay on MCF7) was greater than 50 µM in each case.
